HSF1 inh: HSF1 inhibition. NIH3T3-HGL HSE-luciferase, MG132-induced, luminescence 8 h; active compounds read low. AID 2098. 300,000 compounds, 0.77% hits. activity change, negative = inhibition, % at 7.5 µM (by protocol);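 active = more than half of replicate wells show activity change below -50%, luminescence cut by over half; inconclusive = some wells, but at most half, below -50%; inactive = no replicate well below -50%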;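 note: luciferase reports HSF-1 transcriptional activity via heat shock element; 0% = median of DMSO wells and -100% = zero luminescence signal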
HSP90 refold inh: inhibitors of HSP90 luciferase refolding in rabbit reticulocyte lysate; luciferase refolding luminescence, 3 h; inhibition, % at 5.6 µM; 290,000 compounds, 0.91% hits;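 active = inhibition above the screen-wide mean plus 3 SD, computed separately per campaign, cut at about 16% in these data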;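 note: 0% = DMSO wells and 100% = 60 µM geldanamycin wells; inhibitors lower the luminescence because luciferase stays unfolded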
core dimer inh: HCV core protein dimerization inhibition; inhibition, % at 5 µM; TR-FRET GST/Flag-core106 dimerization, 1536-well; 300,000 compounds, 0.33% hits;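 active = inhibition above the mean of all tested compounds plus 3 SD, set per screening campaign, cut at about 45% in these data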
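Assay system – GST-tagged and Flag-tagged HCV core protein residues 1-106 · Quantity – core106 proteins, GST 13.5 nM and Flag 17 nM · Benchmarks – unlabelled core106 and no-GST-core106 wells · Read-out basis – percent inhibition of core106 dimerization signal · Detection – time-resolved FRET, ex 340 nm, em 617 and 671 nm · Schedule – 4 h at 22.5 °C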
HSF-1 act: increases HSF-1 driven luciferase reporter signal; NIH3T3-HGL HSF-1 luciferase reporter, MG132, 8 h; 100% = twice DMSO control signal; activation, % at 9 µM; 300,000 compounds, 1.7% hits; AID 504408;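 active = mean replicate activation of at least 50% with a set share of replicates each reaching 50%; inconclusive = only one of those two conditions met; inactive = mean below 50% and too few replicates reaching it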;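 note: 0% = median of the neutral control wells and 100% = twice that signal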
FID counter: fluorescent intercalator displacement, NS3 helicase counter-screen | inhibition, % at 7.9 µM | 290,000 compounds, 0.17% hits | DNA fluorescent intercalator displacement, fluorescence | AID 1845; in the data active = inhibition above about 37%;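 note: 0% = vehicle and 100% = reference compound; higher means more ethidium bromide displaced from hairpin DNA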
NS3 helicase inh: inhibitors of Hepatitis C virus NS3 helicase; inhibition, % at 10.9 µM; 290,000 compounds, 0.56% hits; NS3 helicase DNA unwinding, Cy5 molecular beacon fluorescence;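 active = inhibition above the mean of all tested compounds plus 3 SD, set per campaign, cut at about 35% in these data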;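 note: 0% = DMSO wells and 100% = thioflavine S control wells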
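Control set: DMSO versus 110 µM thioflavine S; Material: NS3 helicase fragment of HCV; Measured by: Cy5 fluorescence at 0 and 60 min, beacon hairpin quenching; Read-out basis: percent inhibition from t60/t0 fluorescence ratio; Times: reaction time 60 min, 25 °C; Repeats: single replicate; Compound dosing: single dose, 10.9 µM nominal final, DMSO 0.8% final.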
HSP90 confirm: confirmation of HSP90 inhibitors. inhibition, % at 5.9 µM. 2,300 compounds, 64% hits. shares compounds with HSP90 refold inh. rabbit reticulocyte lysate, luciferase refolding luminescence, 3 h. AID 1846; in the data active = inhibition above about 18%;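 note: 0% = vehicle wells and 100% = reference inhibitor wells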
FLuc counter: blocks native firefly luciferase in HSP90 counter-screen. purified native firefly luciferase, luminescence. shares compounds with HSP90 refold inh. 2,300 compounds, 48% hits. inhibition, % at 5.9 µM;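 active = inhibition above the mean inhibition of all tested sample wells plus 3 SD, cut at about 10% in these data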;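 note: 0% = DMSO with luciferase and 100% = wells lacking luciferase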
Target sequence (P08659 whole entry, looked up): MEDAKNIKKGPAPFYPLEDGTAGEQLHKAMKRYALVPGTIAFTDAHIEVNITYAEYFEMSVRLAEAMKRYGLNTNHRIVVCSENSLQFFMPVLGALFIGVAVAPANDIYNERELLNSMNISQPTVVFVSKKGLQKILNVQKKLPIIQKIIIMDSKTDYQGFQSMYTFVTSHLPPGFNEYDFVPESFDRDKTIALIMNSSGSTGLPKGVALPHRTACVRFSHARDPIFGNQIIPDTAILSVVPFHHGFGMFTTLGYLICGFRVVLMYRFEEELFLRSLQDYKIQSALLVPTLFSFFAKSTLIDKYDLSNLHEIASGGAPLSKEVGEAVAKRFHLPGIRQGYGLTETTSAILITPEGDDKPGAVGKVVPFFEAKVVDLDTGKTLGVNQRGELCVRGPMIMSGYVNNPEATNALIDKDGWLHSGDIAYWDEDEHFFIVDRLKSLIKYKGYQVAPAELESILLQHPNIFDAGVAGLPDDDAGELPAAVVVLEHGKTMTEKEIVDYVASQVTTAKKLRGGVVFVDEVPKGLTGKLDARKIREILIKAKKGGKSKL
Active calls of the source: *; ? = inconclusive; . = no result given. Rows were chosen to be rich in hits. Some 3.9% of all compounds tested hit in one or more screens of this group.

SMILES | HSF1 inh | HSP90 refold inh | core dimer inh | HSF-1 act | FID counter | NS3 helicase inh | HSP90 confirm | FLuc counter
CC(=O)Oc1ccccc1/C=C/c1nc2ccccc2c(=O)o1 | -5 | 32* | 8 | 12 | -28 | 18 | 45* | -8
Cc1ccc(-c2nc3cc(NC(=O)C(C)C)ccc3o2)cc1C | -35 | 34* | 1 | -43 | -3 | 2 | 53* | 54*
CN(CCO)c1nc(N)c2c(N)nc3c(c2c1C#N)CC(=O)N3C1CCCC1 | 3 | 5 | -1 | 14 | -1 | -3 | . | .
COc1cc(NS(=O)(=O)c2cn(C)cn2)cc(OC)c1 | 3 | -2 | -8 | 14 | -9 | -9 | . | .
COc1ccc(-n2c(C)cc(-c3csc(NC(=O)c4ccc(S(=O)(=O)N(C)C)cc4)n3)c2C)cc1 | -54* | 20* | 53* | -66 | -12 | 17 | 39* | -6
CCCNC(=O)c1cccc(Br)c1 | -6 | 0 | 3 | -3 | 0 | 4 | . | .
Cc1ccc(C(=O)NC(=S)Nc2ccc(S(=O)(=O)N3CCN(C)CC3)cc2)cc1 | 4 | 2 | -1 | 26 | 2 | -45 | . | .
CC(C)c1ccc(/C=C/C(=O)NC2=NCCS2)cc1 | 22 | 1 | 1 | 48 | -11 | -35 | . | .
COc1ccc(-c2ccn(-c3cccc(F)n3)n2)cc1 | . | 22* | . | . | -5 | 6 | 33* | 18*
O=C(/C=C\Nc1ccccn1)c1ccc(Cl)cc1 | . | 39* | 0 | . | -3 | -5 | 80* | 73*
Cc1cc(NO)nc(-c2ccc(Br)cc2)n1 | 5 | 81* | -1 | 2 | 1 | 5 | 79* | -17
CC1Cc2ccccc2N1C(=O)CSc1nccc(=O)[nH]1 (stereo unspecified) | 5 | -2 | 4 | -3 | -5 | 5 | . | .
COc1ccccc1C1CCN(Cc2ccc(Cl)c(Cl)c2)CC1 | 3 | 3 | 0 | 5 | 2 | -15 | . | .
COc1cc(/C=C2\C(=O)N(c3ccccc3)N=C2C)ccc1Oc1ccc([N+](=O)[O-])cc1[N+](=O)[O-] | . | 3 | 38 | . | 7 | 7 | . | .
Cc1ccnc(NC(c2ccccn2)c2c(C)[nH]c3ccccc23)c1 (stereo unspecified) | 12 | 0 | -3 | 13 | 0 | -2 | . | .
COc1cccc(C(=O)Nc2ccc3c(c2)C(=O)NC3=O)c1 | -1 | -2 | 8 | 15 | -2 | 1 | . | .
CC1(C)CCc2cc(CN3CCN(c4ccccn4)CC3)ccc2O1 | 2 | -1 | -1 | -19 | -5 | -9 | . | .
CC(C)(C)c1ccc(Cn2c(=O)cnc3ccccc32)cc1 | -70* | 22* | 7 | -69 | -34 | -5 | 53* | 34*
Brc1ccc(C2Nc3cccc4cccc(c34)N2)o1 | -4 | 19* | 21 | 5 | 3 | 11 | 11 | -18
Cn1c(NC(=O)c2cc(Br)ccc2Cl)cc(=O)n(C)c1=O | 0 | -2 | 16 | 2 | 3 | 11 | . | .
CCOc1ccc2nc(NC(=S)N(C)C)sc2c1 | 13 | 10 | 0 | 32 | -2 | -2 | . | .
COC(=O)c1ccc(N/C=C/C(=O)c2ccccc2)cc1 | 1 | 21* | -6 | -21 | -7 | -3 | 52* | 3
c1ccc(C2CSc3ccccc3N2)cc1 (stereo unspecified) | 9 | 38* | 9 | 24 | 1 | 13 | -1 | -17
Cc1cc(COc2ccccc2)oc1C(=O)O | -7 | 69* | -7 | -30 | -3 | -22 | 84* | 50*
O=C(NC(=S)NCCC1=CCCCC1)c1ccc(Br)o1 | 7 | 0 | 4 | 3 | -10 | -12 | . | .
SMILES | HSF1 inh | HSP90 refold inh | core dimer inh | HSF-1 act | FID counter | NS3 helicase inh | HSP90 confirm | FLuc counter
O=C(Nc1ccc(F)c(F)c1)C1CCN(S(=O)(=O)c2cccc3nonc23)CC1 | 10 | -5 | 2 | 0 | 13 | -12 | . | .
C=CCSc1nnc(-c2ccccc2N=Cc2c(C)[nH]n(-c3ccccc3)c2=O)c(=O)[nH]1 | 4 | 22* | 2 | 6 | -1 | 3 | -4 | -8
CCC(C)c1ccc(OCc2ccc(C(=O)O)o2)cc1 (stereo unspecified) | -53* | 94* | 5 | -61 | -22 | 6 | 92* | 82*
CCCc1nn(C)c(C(=O)Nc2ccccc2)c1Cl | -1 | 36* | -7 | 12 | -9 | -2 | 52* | 54*
COc1ccc(/C=C2\C(=O)N(c3nc(-c4ccc(Br)cc4)cs3)N=C2c2ccccc2)cc1 | . | 3 | . | . | -12 | 23 | . | .
CCN(CC)CCCNC(=O)c1nn(-c2cccc(OC)c2)c(=O)c2ccccc12 | -2 | 0 | -2 | -4 | 6 | 0 | . | .
C=CCN(CC=C)C(=O)Nc1ccc2nc(C)sc2c1 | -11 | -3 | -4 | -6 | -4 | -19 | . | .
Cc1c(-c2ccccn2)c(=O)[nH]n1-c1ccc(F)cc1 | 8 | 22* | -3 | 34 | 1 | 5 | 30* | 5
COc1ccc(NC(=O)Cn2cnc3c(nnn3-c3ccc(C)cc3)c2=O)cc1 | -7 | -3 | 12 | -9 | -2 | 1 | . | .
O=C(O)COc1ccccc1/C=N/NC(=O)c1cc(-c2ccc(F)cc2)nc2ccccc12 | -9 | 17* | 9 | -24 | -20 | -11 | 25* | 8
CC1(C)Cc2c(sc3c2c(=N)n(Cc2ccco2)c(=O)n3CC(=O)Nc2ccccc2)CO1 | 7 | 6 | 2 | 19 | -2 | 3 | . | .
COc1ccccc1CNS(=O)(=O)c1ccc2c(c1)CC(C)N2C(=O)C1CCC1 (stereo unspecified) | -3 | -3 | 6 | -4 | -42 | 0 | . | .
COc1ccc(/C=C/C(=O)OC2CCCCC2CN(C)C)cc1 (stereo unspecified) | -19 | 21* | 5 | -19 | 20 | 13 | 1 | -4
COC(=O)c1ccc(NC(=O)C(=O)c2cccn2C)cc1 | 20 | 26* | 5 | 61* | 6 | 6 | 59* | 42*
CCN1CCN(c2ccc(S(=O)(=O)N3CCCCC3)cc2NC(=O)c2ccc(C)o2)CC1 | -1 | . | 0 | 1 | . | . | . | .
CCCNC(=O)NC(=O)CSc1nnc(-c2c[nH]c3ccccc23)o1 | 0 | 5 | 7 | 9 | -31 | -3 | . | .
Cc1ccc(N2Cc3ccccc3C2=O)cc1 | 18 | 31* | -1 | 24 | -9 | -2 | 37* | 28*
O=C(Nc1ccccc1)c1ccc(S(=O)(=O)Nc2cccc(O)c2)cc1 | -2 | 1 | -12 | -17 | -1 | -14 | . | .

Screens from PubChem BioAssay.
